{"source": "ChEMBL document CHEMBL4033790", "about": "“Design and Synthesis of Novel Deuterated Ligands Functionally Selective for the γ-Aminobutyric Acid Type A Receptor (GABAAR) α6 Subtype with Improved Metabolic Stability and Enhanced Bioavailability” (J Med Chem, 2018)", "key": {"Mus musculus": {"test_system": "Mus musculus", "assay": "Neurotoxicity in Swiss Webster mouse assessed as induction of motor impairment at 40 mg/kg administered via oral gavage measured after 10 to 60 mins by rotarod method", "type": "toxicity, organism-based", "details": "in vivo; call rule not given here", "in_short": "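Female mice were given a single oral gavage dose of 40 mg/kg, either in 50% PBS/40% propylene glycol/10% DMSO or, for poorly soluble compounds, in 2% polyethylene glycol plus 2.5% hydroxymethyl cellulose. Rotarod performance was tested 10, 30 and 60 min after dosing, with diazepam 5 mg/kg as positive control.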"}, "Brain [1]": {"test_system": "Brain", "assay": "AUC (0 to 12 hrs) in Wistar rat brain at 10 mg/kg, ip administered as single dose by HPLC-MS/MS analysis", "type": "ADME, organism-based", "set-up": "dose 10 mg/kg, time < 12 hr, route intraperitoneal", "details": "in vivo"}, "[2]": {"assay": "Terminal elimination half-life in Wistar rat plasma at 10 mg/kg, ip administered as single dose by HPLC-MS/MS analysis", "type": "ADME, organism-based", "details": "read-out: beta t1/2 (converted)", "in_short": "(§1)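 Male Wistar rats (250–350 g) received a single i.p. dose of 10 mg/kg as a 5 mg/ml suspension in 85% water, 14% propylene glycol and 1% Tween 80. Three rats per time point were sacrificed at 5, 20, 60, 180 and 720 min for plasma and brain. Samples were cleaned up by solid-phase extraction and quantified by HPLC-MS/MS.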"}, "[3]": {"assay": "Tmax in Wistar rat brain at 10 mg/kg, ip administered as single dose by HPLC-MS/MS analysis", "type": "ADME, organism-based", "in_short": "as §1"}, "[4]": {"assay": "Terminal elimination half-life in Wistar rat brain at 10 mg/kg, ip administered as single dose by HPLC-MS/MS analysis", "type": "ADME, organism-based", "details": "read-out: beta t1/2 (converted)", "in_short": "as §1"}, "[5]": {"assay": "Tmax in Wistar rat plasma at 10 mg/kg, ip administered as single dose by HPLC-MS/MS analysis", "type": "ADME, organism-based", "in_short": "as §1"}, "Brain [6]": {"test_system": "Brain", "assay": "Unbound AUC in Wistar rat brain at 10 mg/kg, ip administered as single dose measured at 5 to 720 mins post dose by HPLC-MS/MS analysis", "type": "ADME, organism-based", "details": "in vivo", "in_short": "(§2)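 Free fraction in rat plasma and brain tissue was measured in vitro by rapid equilibrium dialysis. Exposure came from male Wistar rats (250-350 g) given a single 10 mg/kg IP dose, as a 5 mg/ml suspension in 85% water, 14% propylene glycol and 1% Tween 80. Three rats per time point (5–720 min); brain analysed by HPLC-MS/MS after solid-phase extraction.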"}, "[7]": {"assay": "Ratio of brain AUC (0 to t) to plasma AUC (0 to t), Kp of the compound in Wistar rat at 10 mg/kg, ip administered as single dose by HPLC-MS/MS analysis", "type": "ADME, organism-based"}, "HepG2": {"test_system": "HepG2", "assay": "Cytotoxicity against human HepG2 cells assessed as reduction in cell viability up to 400 uM after 48 hrs by CellTiter-Glo assay", "type": "cell-based", "details": "hepg2, 48 h", "in_short": "(§3)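 HEK293T and HepG2 cells grown in high-glucose DMEM with non-essential amino acids, 10 mM HEPES, penicillin/streptomycin and 10% heat-inactivated FBS. Cells were harvested with trypsin and plated; compound was pin-transferred 3 h later. Incubation was 48 h, then CellTiter-Glo luminescence was read. Controls were DMSO (negative) and a cytotoxic aminoketone (positive). Quadruplicates, three independent runs, normalized to controls, nonlinear regression.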"}, "[8]": {"assay": "Metabolic stability in mouse liver microsomes assessed as parent compound remaining at 10 uM after 60 mins by LC-MS analysis", "type": "ADME, microsome", "details": "read-out: Stability", "in_short": "(§4)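 The 60 min samples of the microsomal incubation (10 μM compound, human or mouse liver microsomes at 0.5 mg/mL, NADPH regenerating system, 37 °C) were analysed by LC-MS. Detection used SIM mode with dual ESI/APCI ionization, calibrated to the retention times and masses of the parent and its O-demethylated metabolites. Peak intensities were measured.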"}, "[9]": {"assay": "Metabolic stability in human liver microsomes assessed as parent compound remaining at 10 uM after 60 mins by LC-MS analysis", "type": "ADME, microsome", "details": "read-out: Stability", "in_short": "as §4"}, "Brain [10]": {"test_system": "Brain", "assay": "Fraction unbound in Wistar rat brain at 10 mg/kg, ip administered as single dose measured at 5 to 720 mins post dose by HPLC-MS/MS analysis", "type": "ADME, organism-based", "details": "in vivo", "in_short": "as §2"}, "[11]": {"assay": "Cmax in Wistar rat plasma at 10 mg/kg, ip administered as single dose measured at 5 to 720 mins post dose by HPLC-MS/MS analysis", "type": "ADME, organism-based", "set-up": "dose 10 mg/kg, route intraperitoneal", "in_short": "(§5)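 Male Wistar rats (250-350 g) given a single 10 mg/kg i.p. dose of a 5 mg/ml suspension in 85% distilled water, 14% propylene glycol, 1% Tween 80. Three rats per time point (5, 20, 60, 180, 720 min). Blood and brain were collected after sacrifice. Drug was recovered by solid phase extraction and quantified by HPLC-MS/MS.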"}, "HEK-293T": {"test_system": "HEK-293T", "assay": "Cytotoxicity against HEK293T cells assessed as reduction in cell viability up to 400 uM after 48 hrs by CellTiter-Glo assay", "type": "cell-based", "details": "human", "in_short": "as §3"}, "[12]": {"assay": "AUC (0 to 12 hrs) in Wistar rat plasma at 10 mg/kg, ip administered as single dose by HPLC-MS/MS analysis", "type": "ADME, organism-based", "set-up": "time < 12 hr, dose 10 mg/kg, route intraperitoneal"}, "[13]": {"molecular_target": "Voltage-gated inwardly rectifying potassium channel KCNH2 (Homo sapiens, UniProt Q12809)", "sequence (Q12809 whole entry)": "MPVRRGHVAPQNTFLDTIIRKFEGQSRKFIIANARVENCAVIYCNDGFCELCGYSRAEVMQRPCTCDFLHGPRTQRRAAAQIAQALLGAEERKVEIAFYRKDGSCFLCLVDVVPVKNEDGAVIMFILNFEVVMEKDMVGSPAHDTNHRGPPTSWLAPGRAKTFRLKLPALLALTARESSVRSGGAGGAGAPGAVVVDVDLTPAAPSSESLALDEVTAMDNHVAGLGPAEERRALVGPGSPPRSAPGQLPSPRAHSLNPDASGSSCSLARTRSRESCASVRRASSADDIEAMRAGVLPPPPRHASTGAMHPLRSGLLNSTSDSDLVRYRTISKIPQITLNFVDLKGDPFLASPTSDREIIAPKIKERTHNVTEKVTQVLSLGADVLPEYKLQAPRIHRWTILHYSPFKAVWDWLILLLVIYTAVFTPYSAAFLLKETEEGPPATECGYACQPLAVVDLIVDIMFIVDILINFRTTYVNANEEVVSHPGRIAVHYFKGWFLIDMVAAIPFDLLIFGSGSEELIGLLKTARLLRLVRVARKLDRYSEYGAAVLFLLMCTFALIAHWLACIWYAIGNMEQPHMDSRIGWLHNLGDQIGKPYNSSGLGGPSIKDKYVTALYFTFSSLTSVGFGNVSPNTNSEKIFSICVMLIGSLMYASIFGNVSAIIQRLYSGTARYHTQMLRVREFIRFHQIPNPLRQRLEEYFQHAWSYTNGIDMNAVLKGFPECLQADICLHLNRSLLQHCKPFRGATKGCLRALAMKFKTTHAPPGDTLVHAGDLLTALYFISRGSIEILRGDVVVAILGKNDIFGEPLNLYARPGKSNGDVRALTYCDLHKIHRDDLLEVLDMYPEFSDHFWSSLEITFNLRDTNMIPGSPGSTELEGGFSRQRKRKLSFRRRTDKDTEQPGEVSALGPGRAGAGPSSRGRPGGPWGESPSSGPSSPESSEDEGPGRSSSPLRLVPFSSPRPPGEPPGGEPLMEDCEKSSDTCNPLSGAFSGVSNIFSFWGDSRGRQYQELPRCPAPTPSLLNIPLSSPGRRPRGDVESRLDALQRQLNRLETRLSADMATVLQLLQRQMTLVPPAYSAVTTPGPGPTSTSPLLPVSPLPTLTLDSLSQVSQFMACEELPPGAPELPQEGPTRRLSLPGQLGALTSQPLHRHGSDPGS", "assay": "Displacement of [3H]-dofetilide from human ERG expressed in HEK cell membranes at >10 uM after 60 to 90 mins by scintillation counting"}, "[14]": {"assay": "Cmax in Wistar rat brain at 10 mg/kg, ip administered as single dose measured at 5 to 720 mins post dose by HPLC-MS/MS analysis", "type": "ADME, organism-based", "set-up": "dose 10 mg/kg, route intraperitoneal", "in_short": "as §5"}, "[15]": {"assay": "Drug level in human liver microsomes treated with 7-Bromo-2-(4-methoxy-d3-phenyl)-2,5-dihydro-3H-pyrazolo[4,3-c]quinolin-3-one after 60 mins by LC-MS analysis", "type": "ADME", "details": "1 h"}, "[16]": {"assay": "Drug level in mouse liver microsomes treated with 7-Bromo-2-(4-methoxy-d3-phenyl)-2,5-dihydro-3H-pyrazolo[4,3-c]quinolin-3-one after 60 mins by LC-MS analysis", "type": "ADME", "details": "1 h"}}}
{"smiles": "[2H]C([2H])([2H])Oc1ccc(-n2nc3c4ccc(OC([2H])([2H])[2H])cc4[nH]cc-3c2=O)cc1", "values": [{"measurement": "Activity", "setting": "Mus musculus", "result": "Non-Toxic"}, {"measurement": "AUC", "setting": "Brain [1]", "result": 2747.67, "unit": "ng·h/g"}, {"measurement": "half-life", "setting": "[2]", "result": 158, "unit": "min"}, {"measurement": "Tmax", "setting": "[3]", "result": 46.8, "unit": "min"}, {"measurement": "half-life", "setting": "[4]", "result": 211, "unit": "min"}, {"measurement": "Tmax", "setting": "[5]", "result": 33, "unit": "min"}, {"measurement": "fAUC", "setting": "Brain [6]", "result": 288.78, "unit": "ng·h/g"}, {"measurement": "Kp", "setting": "[7]", "result": 0.17}, {"measurement": "Activity", "setting": "HepG2", "result": "Non-Toxic"}, {"measurement": "remaining at 1 h, 10 µM", "setting": "[8]", "result": 93.1, "unit": "%"}, {"measurement": "remaining at 1 h, 10 µM", "setting": "[9]", "result": 91.5, "unit": "%"}, {"measurement": "Fu", "setting": "Brain [10]", "result": 0.105}, {"measurement": "Cmax", "setting": "[11]", "result": 3410, "unit": "ng/mL"}, {"measurement": "Activity", "setting": "HEK-293T", "result": "Non-Toxic"}, {"measurement": "AUC(0-t) at 12 h", "setting": "[12]", "result": 16700, "unit": "ng·h/mL"}, {"measurement": "inhibition (INH)", "setting": "[13]", "result": "Not Active"}, {"measurement": "Cmax", "setting": "[14]", "result": 534, "unit": "ng/g"}]}
{"smiles": "O=c1c2c[nH]c3cc(Br)ccc3c-2nn1-c1ccc(O)cc1", "values": [{"measurement": "Drug metabolism", "setting": "[15]", "result": "Metabolite_Detected"}, {"measurement": "Drug metabolism", "setting": "[16]", "result": "Metabolite_Detected"}]}
